{"data": "Measurements pooled from the literature", "BTK": "Tyrosine-protein kinase BTK (BTK, Homo sapiens, UniProt Q06187)", "AKT2": "RAC-beta serine/threonine-protein kinase (AKT2, Homo sapiens, UniProt P31751)", "note": "Compare with care: the assays were run in different laboratories."}
{"SMILES": "CCCCC(=O)Nc1ccc(-c2ccc3ncn(CCC)c(=O)c3c2)cn1", "target": "Mast/stem cell growth factor receptor Kit (KIT, Homo sapiens, UniProt P10721, T670I/V559D)", "test": "binding, competition with immobilised ligand", "conditions": "0.5 µM", "endpoint": "remaining binding", "result": "79%"}
{"SMILES": "Cc1nc(Nc2ncc(C(=O)Nc3c(C)cccc3Cl)s2)cc(N2CC[C@@H](N)C2)n1", "target": "BTK", "test": "enzyme activity, inhibitor, mobility shift", "conditions": "1 nM", "endpoint": "inhibition", "result": "71%"}
{"SMILES": "C1=C/COCc2cc(ccc2OCCN2CCCC2)Nc2nccc(n2)-c2cccc(c2)COC/1", "target": "Myosin light chain kinase, smooth muscle (MYLK, Homo sapiens, UniProt Q15746)", "test": "binding", "conditions": "0.1 µM", "endpoint": "remaining binding", "result": "83%"}
{"SMILES": "Cc1cc(-c2ccnc3[nH]cc(F)c23)cc(F)c1[C@@]1(O)[C@H](C)CN(C2CCS(=O)(=O)CC2)C[C@@H]1C", "target": "AKT2", "test": "enzyme activity, inhibitor", "conditions": "0.1 µM", "endpoint": "remaining activity", "result": "103%"}
{"SMILES": "C#Cc1cc(-c2cc(Nc3nc(N[C@@H](C)c4ccc(F)cn4)ncc3Cl)n[nH]2)ccc1C=O", "target": "Mitogen-activated protein kinase 12 (MAPK12, Homo sapiens, UniProt P53778)", "test": "enzyme activity, inhibitor", "conditions": "0.2 µM", "endpoint": "inhibition", "result": "1.88%"}
{"SMILES": "COc1ccc2oc(-c3ccc4nc(N)oc4c3)c/c(=N\\c3ccccc3NC(=O)CCN)c2c1", "target": "BTK", "test": "binding", "conditions": "1 µM", "endpoint": "remaining binding", "result": "96%"}
{"SMILES": "NC/C(=C\\F)COc1cccc(Cn2c(=S)[nH]c(=O)c3[nH]cnc32)c1", "target": "D(4) dopamine receptor (DRD4, Homo sapiens, UniProt P21917, del265-296)", "test": "ligand displacement, radioligand", "conditions": "10 µM", "endpoint": "inhibition", "result": "< 50%"}
{"SMILES": "Cc1cc(O)c(-c2ccc([C@@H](C)CN(C)C)cc2)c2c1[nH]c(=O)c1sccc12", "target": "[Pyruvate dehydrogenase (acetyl-transferring)] kinase isozyme 1, mitochondrial (PDK1, Homo sapiens, UniProt Q15118)", "test": "enzyme activity, inhibitor", "conditions": "0.1 µM, lysate", "endpoint": "inhibition", "result": "-15.2%"}
{"SMILES": "[2H]c1cc(C)c(NC(=O)c2cnc(Nc3cc(N4CCCCC4)nc(C)n3)s2)c(Cl)c1", "target": "BTK", "test": "enzyme activity, inhibitor, mobility shift", "conditions": "100 pM", "endpoint": "inhibition", "result": "> 50%"}
{"SMILES": "Cc1cc(-c2ccnc3[nH]cc(F)c23)cc(F)c1[C@@]1(O)[C@H](C)CN(C(=O)CN)C[C@@H]1C", "target": "AKT2", "test": "enzyme activity, inhibitor", "conditions": "0.1 µM", "endpoint": "remaining activity", "result": "113%"}
{"SMILES": "Cc1nc(Nc2ncc(C(=O)Nc3c(C)cccc3Cl)s2)cc(N2CC[C@H](O)C2)n1", "target": "BTK", "test": "enzyme activity, inhibitor, mobility shift", "conditions": "1 nM", "endpoint": "inhibition", "result": "72%"}
{"SMILES": "N#Cc1ccc(NC(=O)Nc2ccccc2)cc1", "target": "Atypical kinase COQ8A, mitochondrial (COQ8A, Homo sapiens, UniProt Q8NI60)", "test": "cell-free assay, competition with immobilised ligand", "conditions": "25 µM", "endpoint": "remaining binding", "result": "96%"}
{"SMILES": "Cc1nc(Nc2ncc(C(=O)Nc3c(C)cccc3Cl)s2)cc(N2CCCCC2)n1", "target": "BTK", "test": "enzyme activity, inhibitor, mobility shift", "conditions": "1 nM", "endpoint": "inhibition", "result": "56%"}
{"SMILES": "C[C@H](NC(=O)C(=O)Nc1ccccc1C(C)(C)C)C(=O)N[C@@H](CC(=O)O)C(=O)COc1c(F)c(F)cc(F)c1F", "target": "Caspase-8 (CASP8, Homo sapiens, UniProt Q14790)", "test": "enzyme activity, inhibitor", "endpoint": "kinact/KI", "result": "2.74e+06 M⁻¹ s⁻¹"}
